Only some compounds are listed: those with a hit (about 1.9% of all), similar ones and a draw of the others.
ARFGAP1 inhibitor: inhibits rat ARF GTPase activating protein 1. hit rate 0.26% among 360,000. Arfgap1-stimulated ARF1 GTP hydrolysis, GDP FP detection. Q62848. inhibition, % at 16.5 µM;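 active = inhibition above a per-plate limit, mean inhibition of low control wells plus 3 SD, cut at about 25% in these data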;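 also: 0% = DMSO wells with enzyme and 100% = wells lacking Arfgap1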
Target sequence (Q62848 1-136 limits assumed): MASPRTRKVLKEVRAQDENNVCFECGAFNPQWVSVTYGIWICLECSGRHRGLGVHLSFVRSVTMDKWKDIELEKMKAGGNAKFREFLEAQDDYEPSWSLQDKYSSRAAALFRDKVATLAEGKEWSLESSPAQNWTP
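Material: truncated rat Arfgap1 GAP domain; Incubation: compound-enzyme preincubation 20 min, reaction 120 min, detection 60 min, 25 °C; Read-out: percent inhibition of Arfgap1-stimulated GTP hydrolysis; Technique: FP, GDP Alexa 633 tracer displaced from anti-GDP antibody, 620/688 nm; Controls: No-Arfgap1 wells (100%) versus DMSO full-reaction wells (0%); Replication: single well per compound.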
Efflux pump mplx: antifungal efflux pump inhibition, Nile Red retention. S. cerevisiae Candida pump triplex. inhibition, % at 10 µM. hit rate 0.44% among 330,000. AID 485275;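 active = plate passing quality check with inhibition over a set limit, or well fluorescence over plate mean plus 4 SD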;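 also: Nile Red retained in pooled yeast measured as flow cytometry median fluorescence; 0% = buffer negative control and 100% = Enniatin B positive control; higher means more Nile Red kept so more efflux inhibition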
FGF22 binding-1: shifts melting point of recombinant human FGF22; Q9HCT0; hit rate 1.5% among 340,000; AID 651658; recombinant FGF22 thermal shift, SYPRO orange fluorescence; percent of sucrose octasulfate shift, DMSO zero; activity (Tm shift, normalised), % at 9.99 µM;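 active = mean Tm shift, scaled 0 neutral to 100 positive control, at about 1.3% or above, every replicate too, limit read from the data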
Target sequence (Q9HCT0 whole entry, looked up): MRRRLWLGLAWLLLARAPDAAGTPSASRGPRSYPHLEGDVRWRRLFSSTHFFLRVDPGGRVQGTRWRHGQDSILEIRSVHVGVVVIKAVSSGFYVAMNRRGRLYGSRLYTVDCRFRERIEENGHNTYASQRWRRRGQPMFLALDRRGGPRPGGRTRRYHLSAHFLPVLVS
Rtt109 Vps75: inhibitors of Candida albicans Rtt109/Vps75 histone acetyltransferase; Q5AAJ8; purified Rtt109/Vps75, ThioGlo CoA-SH fluorescence, 4 h; inhibition, % at 34.9 µM; hit rate 0.16% among 330,000; AID 540336;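 active = inhibition of at least 50% in every replicate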
Target sequence (Q5AAJ8 whole entry, looked up): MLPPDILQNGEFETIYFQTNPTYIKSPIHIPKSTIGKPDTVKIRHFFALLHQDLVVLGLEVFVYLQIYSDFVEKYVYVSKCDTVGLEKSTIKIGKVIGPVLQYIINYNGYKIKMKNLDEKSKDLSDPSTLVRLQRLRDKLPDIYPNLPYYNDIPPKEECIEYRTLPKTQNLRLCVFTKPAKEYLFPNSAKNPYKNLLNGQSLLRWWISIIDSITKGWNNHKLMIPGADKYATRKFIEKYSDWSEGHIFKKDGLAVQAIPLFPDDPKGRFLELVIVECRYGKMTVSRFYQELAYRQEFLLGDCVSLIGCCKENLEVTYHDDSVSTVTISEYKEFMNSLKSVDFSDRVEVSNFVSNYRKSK
ASAP1 inh: inhibitors of human ASAP1 ArfGAP activity | ASAP1-stimulated ARF1 GTP hydrolysis, GDP FP detection | inhibition, % at 16.5 µM | Q9ULH1 | hit rate 0.19% among 360,000 | AID 624377; in the data active = inhibition above about 25%;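 also: 0% = vehicle with enzyme and substrate and 100% = no enzyme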
FGF22 binding-2: binds human FGF22 shifting its melting temperature; thermal shift activity, °C (ΔTm) at 38 µM; shares compounds with FGF22 binding-1; hit rate 2% among 1,000; recombinant FGF22 thermal shift, SYPRO orange fluorescence;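 active = fitted rise in melting shift crosses a set limit at or below the top valid dose tested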
FGF22 TSA: FGF22 (human) binding by thermal shift. 50 tested, under 10 active. Thermal shift assay, SYPRO orange, melting temperature shift. shares compounds with FGF22 binding-1. Tm shift (activity), % at 38 µM;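 active = compounds whose fitted dose curve of melting temperature shift rises past a set threshold within the tested doses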
TSA no protein: compound-only SYPRO artifact for FGF22 binders; hit rate 2% among 1,000; compound-only SYPRO orange thermal shift counter-screen, no protein; AC50, µM (top dose mostly 38 µM); AID 743019; shares compounds with FGF22 binding-1;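 active = rising signal whose fitted curve reaches the 0.54 level within the top valid dose, showing a melting point, actives reach about 13 µM in these data; inactive = the rest, including activity in the opposite direction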; also: value is where the raw curve crosses a fixed level and not half-maximal
* hit, by the source's call; i = inactive; . = no result shown; ! = repeats disagree; [ ] = another dose, or the depositor's remark.

SMILES	ARFGAP1 inhibitor	Efflux pump mplx	FGF22 binding-1	Rtt109 Vps75	ASAP1 inh	FGF22 binding-2	TSA no protein	others
CCNC(=O)Nc1ccc2c(c1)C(=O)N(C)[C@@H]1CC[C@@H](CC(=O)NCC3CC3)O[C@H]1CO2	.	.	0	.	.	.	.
CCc1c(C)[nH]n(-c2nc(-c3ccccc3)cs2)c1=O	1	0	0	0	-6	.	.
CN(CC1CCOCC1)C(=O)c1ccc2nc(Cc3cccc(Cl)c3)oc2c1	-8	0	0	10	-5	.	.
Cc1ccc(S(=O)(=O)N2CCN(C(=O)c3n[nH]c(=O)c4ccccc34)CC2)cc1	8	0	0	-2	3	.	.
COc1cc(/C=C2\CCn3c2nc2cc(C(=O)O)ccc2c3=O)ccc1OC(F)F	0	0	1.4*	-10	2	0.17	i
CCOC(=O)c1c(NC(N)=O)sc(C)c1C	6	0	.	-20	-13	.	.
COC12CC(=O)C(C(C)=O)=C(O)C1(C)c1c(O)c(C)c(O)c(C(C)=O)c1O2 (stereo unspecified)	3	.	1.4*	.	7	0.14	i
CO[C@H]1CN(C)C(=O)c2cc(NC(C)=O)ccc2OC[C@H](C)N(C(=O)c2cnccn2)C[C@H]1C	.	.	0	.	.	.	.
C[C@H](CO)N1C[C@H](C)[C@@H](CN(C)C(=O)C2CC2)OCc2ccccc2-c2ccccc2C1=O	.	.	11*	.	.	0.007[42 µM]	i
COc1ccc(C(=O)Nc2cccc(-c3nnc(-c4ccco4)o3)c2)cc1	4	0	.	4	16	.	.
O=C(Nc1ccccc1Cl)N1[C@H](CO)[C@@H]2c3ccccc3NC[C@@H]21	.	.	1.6*	.	.	0.068	i
Nc1ccccc1N=Nc1ccccc1N	4	0	2.5*	4	-5	0.15	i
C=C(C1=CCN(S(=O)(=O)C(C)(C)C)[C@H]1CCO)c1ccccc1	3	.	15*	-1	-1	0.047	i
CN=C1NN=C(c2cc(C)n(-c3c(C)n(C)n(-c4ccccc4)c3=O)c2C)CS1	0	0	1.6*	.	-7	0.13	i
CCOc1ccc(S(=O)(=O)NCCC(=O)Nc2ccncc2)cc1	1	0	0	-5	-2	.	.
COc1ccc(CC(=O)Nc2ccc(C(N)=O)cc2)cc1	14	0	0	.	-4	.	.
CC(=O)Nc1ccc(NC(=O)c2cccc(S(=O)(=O)N(C)C3CCCCC3)c2)cc1	-2	0	0	-2	-1	.	.
CN1CCN(C(=O)C[C@H]2C=C[C@H](NC(=O)c3ccc4c(c3)OCO4)[C@H](CO)O2)CC1	.	.	1.5*	.	.	0.042[42 µM]	i
C[C@@H]1CN([C@@H](C)CO)C(=O)c2cc(C3=CCCC3)cnc2O[C@@H]1CN(C)C(=O)Nc1ccccc1	.	.	0	.	.	.	.
CC(=O)Nc1ccc(S(=O)(=O)Nc2nc3ccccc3nc2Nc2cccc(S(N)(=O)=O)c2)cc1	16	0	2.0*	7	16	0.011	i
O=C(Nc1ccc(NC(=O)C2CCCCC2)nc1)c1ccco1	0	0	.	-7	3	.	.
CCOC(=O)C(=NCCCN(C)C)NNc1ccc(Br)cc1	1	0	0	.	2	.	.
Cc1ccc(Nc2nc3c([nH]2)c(=O)[nH]c(=O)n3C)cc1	-1	0	.	-8	8	.	.
O=C(CCc1ccc(S(=O)(=O)N2CCOCC2)cc1)Nc1ccccc1F	-4	0	1.5*	-8	7	0.14	i
CC(=O)NCCc1ccc(C(=O)COC(=O)c2ccco2)cc1	-3	0	0	1	14	.	.
SMILES	ARFGAP1 inhibitor	Efflux pump mplx	FGF22 binding-1	Rtt109 Vps75	ASAP1 inh	FGF22 binding-2	TSA no protein	others
COC(=O)COc1nc(C)c2c(c1C#N)CC(C)(C)OC2	-1	0	.	-3	2	.	.
CCCCOCCCNC(=O)N[C@@H](CC(C)C)C(=O)O	3	0	.	.	5	.	.
O=C(CN1CCCC1)Nc1cc(C(F)(F)F)ccc1Cl	-6	0	-1	-5	-7	.	.
O=C(CN1CCOCC1)Nc1ccc(Br)cc1	2	0	0	-9	-4	.	.
COc1cc(NC(=O)c2cnc(N)o2)cc(C(=O)Nc2cccc(C(F)(F)F)c2)c1	13	0	2.2*!	-5	3	0.14	i
CCOc1cc(-c2nc(C)c(C(C)=O)n2O)ccc1OCC(=O)Nc1ccc(F)cc1	1	0	2.7*	-4	6	-0.026	i
COc1c(O)ccc(/C=C(\C#N)c2nc3ccccc3[nH]2)c1[N+](=O)[O-]	-5	0	1.4*	15	-17	-0.11	i
COc1ccc(CN(C)C[C@H]2Oc3c(NS(C)(=O)=O)cccc3C(=O)N([C@@H](C)CO)C[C@H]2C)cc1	.	.	3.1*	.	.	0.026	i
Cc1ccccc1-n1ncc2c1CC(C)(C)CC2NC(=O)C1CCC1 (stereo unspecified)	0	0	1.4*	-4	-4	0.088	i
COc1ccc(NC(=O)N(C)C[C@@H]2Oc3ccc(NS(=O)(=O)c4ccccc4)cc3C(=O)N([C@H](C)CO)C[C@H]2C)cc1	.	.	5.0*	.	.	0.048[42 µM]	i
CC(=O)c1c(C)nc(-c2ccc(OCC(=O)Nc3ccc(F)cc3)cc2)n1O	-3	0	2.3*	-3	13	-0.14	i
COC(=O)CN(c1ccccc1)S(=O)(=O)c1ccccc1	11	0	0	-7	0	.	.
O=C(C[C@@H]1C=C[C@@H](NC(=O)Nc2ccccc2F)[C@H](CO)O1)NCc1ccc(Cl)cc1	.	.	0	.	.	.	.
O=C(C[C@@H]1CC[C@H]2[C@@H](COC[C@@H](O)CN2CC2CCOCC2)O1)NCC1CCCCC1	.	.	7.9*	.	.	-0.032	i
CCCn1nnnc1NCc1ccc(SC)cc1	8	0	0	-6	-2	.	.
CC(=O)Nc1cccc(NC(=O)c2ccc3[nH]c(C)c(C)c3c2)c1	7	0	1.9*	9	-1	-0.012	i	FGF22 TSA=0
COc1ccc(CCN(Cc2cc3ccc(C)cc3[nH]c2=O)C(C)=O)cc1OC	-10	0	0	-2	-9	.	.
